Screening results from PubChem BioAssay.
Rows were chosen to be rich in hits. Some 5.7% of all compounds tested hit in one or more screens of this group.
Mdm2 MdmX PPI – inhibitors of human Mdm2-MdmX association, primary screen, cell-based, luminescence, split luciferase, SaOS-2, uHTS; Protein Mdm4 (Homo sapiens) + E3 ubiquitin-protein ligase Mdm2 (Homo sapiens), …; SaOS-2 split-luciferase Mdm2/MdmX complementation; inhibition, % at 8 µM; 3% of 330,000 active;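 active means inhibition of at least 50% at 8 µM in the primary screen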
T cruzi inh – inhibitors of intracellular T. cruzi growth, primary screen, luminescence, NIH3T3 host cells. T. cruzi beta-gal in NIH3T3, 90 h. inhibition, % (concentration not given with the values). 1.4% of 300,000 active. AID 1885, 2009;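 active means mean inhibition across valid replicates above about 55%, limit read from the data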;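 further: signal also drops with host cell toxicity which is not excluded here; 0% = plate median of DMSO wells and 100% = zero luminescence signal; higher percent means less beta-gal luminescence so fewer parasites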
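System: NIH/3T3 fibroblasts plus reporter T. cruzi. Medium: DMEM plus 2% FBS. Probe or stimulus: 5000 reporter trypomastigotes per well. Compound: single 50 nL compound addition per well in DMSO. Incubation: co-culture of at least 90 h after 3 h attachment. Detection: GalScreen β-gal luminescence, detergent lysis, 60 min. Evaluation: parasite load inhibition, %.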
SKKanGAS inh – S. pyogenes SKKanGAS growth inhibitors in kanamycin, primary screen, streptokinase expression inhibitor project, SKKanGAS strain, BacTiter-Glo luminescence; inhibition, % at 7.5 µM; 1.3% of 300,000 active; AID 1662, 2009; 6 h;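 active means mean replicate score, as percent of positive control median, at least 50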;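 further: strain carries kanamycin resistance gene driven by streptokinase promoter and grows in 40 µg/ml kanamycin; loss of luminescence reflects streptokinase promoter inhibition or plain growth inhibition; 0% = median of DMSO wells and 100% = positive control at its reference dose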
CSC inhib – cancer stem cell viability inhibitors, primary screen, luminescence; cancer stem cell-like cells viability; inhibition, % at 7.5 µM; 1.1% of 300,000 active; AID 2717, 2010; in the data active means inhibition above about 75%; tested in HMLE shEcad cells
Beta cell apopt – inhibitors of cytokine-induced beta cell apoptosis, primary screen, luminescence; INS-1E cytokine-induced death, ATP luminescence, 48 h; percent of positive-control rescue, neutral wells zero; protection from apoptosis, % (no concentration beside the values); 0.8% of 300,000 active; AID 435005, 2010;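 active means Every replicate reaches about 75%, or at least half do and their mean reaches it too, limit read from the data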;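 further: 0% = cytokine-treated negative control wells and 100% = positive control rescue; higher means more ATP so stronger rescue from cytokine killing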
Calb FLC – C. albicans growth inhibition with fluconazole, primary screen, CaCi-2 strain, Alamar Blue fluorescence; growth inhibition, % (concentration not given with the values); C. albicans CaCi-2 (fluconazole-resistant clinical isolate) + fluconazole, 48 h; AID 1979, 2009; 0.57% of 300,000 active;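 active means growth inhibition above about 58% in most replicates, limit read from the data, passing the limit was not always enough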;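 further: all wells also contain fluconazole at 8 µg/ml as a sub-toxic cotreatment; 0% = median of DMSO wells and 100% = median of geldanamycin control wells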
The depositor's hits bear a star.

How did CC(OC(=O)Cn1cnc2ccccc2c1=O)C(=O)NCc1ccccc1 (stereo not given) do in these assays?
Mdm2 MdmX PPI: 21; T cruzi inh: -4; SKKanGAS inh: -4; CSC inhib: -7; Beta cell apopt: -9; Calb FLC: 0

What do the screens show for `COc1ccc(-c2n(CC(=O)OC3CC(C)CCC3C(C)C)c3ccccc3[n+]2C)cc1` (stereo not given)?
T cruzi inh: 39; SKKanGAS inh: 18; Calb FLC: 95*

What do the screens show for `COc1ccc2[nH]c(C(=O)N/N=C/c3ccccc3OC)cc2c1`?
Mdm2 MdmX PPI: 7; T cruzi inh: -8; SKKanGAS inh: -4; CSC inhib: 37; Beta cell apopt: 1; Calb FLC: 3

What do the screens show for `CC(=O)c1ccc(S(=O)(=O)Nc2cccc(-c3ccc4nncn4n3)c2)cc1`?
Mdm2 MdmX PPI: 21; T cruzi inh: -5; SKKanGAS inh: -5; CSC inhib: 4; Beta cell apopt: 1; Calb FLC: -14

Results for O=C1CC[C@@H](OCc2ccccc2)CCN1CC[C@H](Sc1ccccc1)c1ccccc1 ?
Mdm2 MdmX PPI: 3; T cruzi inh: 21; SKKanGAS inh: 18; CSC inhib: 41; Beta cell apopt: -1; Calb FLC: 3

What do the screens show for `CC(NC(=O)OCc1ccccc1)C(=O)Oc1cc2oc(=O)cc(-c3ccccc3)c2cc1Cl` (stereo not given)?
Mdm2 MdmX PPI: 42; T cruzi inh: 1; SKKanGAS inh: 10; CSC inhib: 7; Beta cell apopt: -16; Calb FLC: 82*

How did COc1cc(CN2CCNC(=O)C2CC(=O)NCCCC2CCCC2)cc(OC)c1 (stereo not given) do in these assays?
Mdm2 MdmX PPI: 20; T cruzi inh: 3; SKKanGAS inh: 2; Calb FLC: -17

What do the screens show for `O=S(=O)(c1cc(O)ccc1O)c1cccc2c(S(=O)(=O)c3cc(O)ccc3O)cccc12`?
Mdm2 MdmX PPI: 11; T cruzi inh: -4; SKKanGAS inh: 15; CSC inhib: -3; Beta cell apopt: -5; Calb FLC: 0

What do the screens show for `C[C@@H]1COC(=O)[C@@H](CC(=O)OC(C)(C)C)C/C=C\C[C@@H](CC(=O)NCCO)C(=O)N1`?
Mdm2 MdmX PPI: 15

What do the screens show for `CC1CCCCC1NC(=O)CCn1ccc2cc(S(=O)(=O)N3CCCC3)ccc21` (stereo not given)?
Mdm2 MdmX PPI: -8; T cruzi inh: 9; SKKanGAS inh: 50*; CSC inhib: -1; Calb FLC: -15

How did CCN(CC(=O)Nc1c(F)cccc1F)C(=O)CCN1C(=O)C2CCCCC2C1=O (stereo not given) do in these assays?
Mdm2 MdmX PPI: 12; T cruzi inh: -5; SKKanGAS inh: 9; CSC inhib: -12; Beta cell apopt: -5; Calb FLC: 5

How did Cc1ccc(C)c(NC(=S)N2CCC(c3nc4ccccc4s3)CC2)c1 do in these assays?
Mdm2 MdmX PPI: 9; T cruzi inh: 60*; SKKanGAS inh: -3; CSC inhib: 7; Beta cell apopt: -8; Calb FLC: -13

Results for Cc1cc(C)n(Cc2ccc(Cl)cc2Cl)c(=O)c1S(=O)(=O)c1ccccc1 ?
Mdm2 MdmX PPI: 14; T cruzi inh: 21; SKKanGAS inh: 57*; CSC inhib: 4; Calb FLC: 0

How did COc1ccc(C(=O)N(C)c2ccccc2C(=O)NCCc2ccccc2)cc1 do in these assays?
Mdm2 MdmX PPI: 39; T cruzi inh: -49; SKKanGAS inh: -2; CSC inhib: -12; Beta cell apopt: 89*; Calb FLC: -5

Results for NC(=O)NC(=O)CSc1nc2sc(-c3ccccc3)cc2c(=O)n1-c1ccccc1 ?
Mdm2 MdmX PPI: 5; T cruzi inh: 12; SKKanGAS inh: 62*; CSC inhib: -8; Beta cell apopt: 5; Calb FLC: 11

Results for CC(CC(=O)O)CC(=O)Nc1cc(C(F)(F)F)cc(C(F)(F)F)c1 (stereo not given) ?
Mdm2 MdmX PPI: 1; T cruzi inh: -5; SKKanGAS inh: 2; CSC inhib: -9; Beta cell apopt: 0; Calb FLC: -1

What do the screens show for `COc1ccc(-c2cc(C(=O)N3CCCC3)c3ccccc3n2)cc1`?
Mdm2 MdmX PPI: 7; T cruzi inh: 6; SKKanGAS inh: -3; CSC inhib: 1; Beta cell apopt: -5; Calb FLC: -3

How did CCOc1cc(C(=O)Oc2cc(C)[nH]c(=O)c2[N+](=O)[O-])cc(OCC)c1OCC do in these assays?
Mdm2 MdmX PPI: -2; T cruzi inh: -12; SKKanGAS inh: -3; CSC inhib: -8; Beta cell apopt: 1; Calb FLC: 2
